Measured values from ChEMBL document CHEMBL2406932, “Heteroaromatic and aniline derivatives of piperidines as potent ligands for vesicular acetylcholine transporter” (J Med Chem, 2013).

Key:
PC-12 [1] = test: Selectivity ratio, ratio of Ki for sigma 1 receptor in guinea pig brain homogenates to Ki for human VAChT expressed in rat PC12 cells; format: cell-based
PC-12 [2] = test: Selectivity ratio, ratio of Ki for sigma 2 receptor in rat liver homogenates to Ki for human VAChT expressed in rat PC12 cells; format: cell-based
[3] = Displacement of [3H]DTG from sigma 2 receptor in rat liver membrane homogenates after 120 mins by scintillation counting analysis; format: cell membranes
Method in brief: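 Rat liver membrane homogenate (~300 µg protein) with ~5 nM [3H]DTG plus 1 µM (+)-pentazocine to block sigma-1 sites, 120 min at room temperature, pH 7.4 Tris buffer. Nonspecific binding taken with 10 µM haloperidol. Filtration and scintillation counting.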

[4] = target: Sigma non-opioid intracellular receptor 1 (Cavia porcellus, UniProt Q60492); test: Displacement of (+)- [3H]pentazocine from sigma 1 receptor expressed in guinea pig brain membrane homogenates by scintillation counting analysis; format: cell membranes
Chain of Sigma non-opioid intracellular receptor 1 (Q60492 whole entry): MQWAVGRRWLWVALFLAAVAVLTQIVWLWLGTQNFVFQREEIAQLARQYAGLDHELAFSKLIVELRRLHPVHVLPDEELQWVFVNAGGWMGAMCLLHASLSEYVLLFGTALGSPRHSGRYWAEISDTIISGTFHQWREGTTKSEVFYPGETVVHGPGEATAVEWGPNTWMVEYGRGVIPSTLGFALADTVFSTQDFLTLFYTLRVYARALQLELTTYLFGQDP

[5] = tested as the 11C-labelled form

Row | Compound | Ratio Ki (PC-12 [1]; [5]) | Ratio Ki (PC-12 [2]; [5]) | Ki [3] [µM] | Ratio Ki (PC-12 [1]) | Ratio Ki (PC-12 [2]) | Ki [4] [µM]
1 | CNc1ccc(C(=O)C2CCN([C@H]3Cc4ccccc4C[C@@H]3O)CC2)cc1 | 1270 | 14700 | – | – | – | –
2 | O=C(c1ccccc1)C1CCN([C@@H]2Cc3ccccc3C[C@H]2O)CC1 (racemic) | – | – | 0.32 | 51 | 74 | –
3 | O=C(c1cncc(F)c1)C1CCN([C@@H]2Cc3ccccc3C[C@H]2O)CC1 (racemic) | – | – | 1.69 | 70 | 170 | 0.709
4 | Cn1ccc(C(=O)C2CCN([C@@H]3Cc4ccccc4C[C@H]3O)CC2)cc1=O (racemic) | – | – | 2.12 | 51 | 32 | 3.35
5 | Cn1c(C(=O)C2CCN([C@@H]3Cc4ccccc4C[C@H]3O)CC2)cccc1=O (racemic) | – | – | 3.34 | 12 | 18 | 2.16
6 | O=C(c1ccc(F)nc1)C1CCN([C@@H]2Cc3ccccc3C[C@H]2O)CC1 (racemic) | – | – | 1.75 | 26 | 67 | 0.682
7 | O=C(c1cccnc1F)C1CCN([C@@H]2Cc3ccccc3C[C@H]2O)CC1 (racemic) | – | – | 3.53 | – | 280 | 1.3
8 | CN(C)c1ccc(C(=O)C2CCN([C@@H]3Cc4ccccc4C[C@H]3O)CC2)cc1 (racemic) | – | – | 4.08 | 44 | 4400 | 0.0409
9 | CNc1ccc(C(=O)C2CCN([C@@H]3Cc4ccccc4C[C@H]3O)CC2)cc1 (racemic) | – | – | 6.18 | 100 | 2000 | 0.305
10 | O=C(c1ccc(OCCF)nc1)C1CCN([C@@H]2Cc3ccccc3C[C@H]2O)CC1 (racemic) | – | – | 1.86 | 56 | 49 | 2.12
11 | O=C(c1ncccc1OCCF)C1CCN([C@@H]2Cc3ccccc3C[C@H]2O)CC1 (racemic) | – | – | 0.303 | 260 | 4 | 20
12 | Cn1cccc1C(=O)C1CCN([C@@H]2Cc3c(N)cccc3C[C@H]2O)CC1 (racemic) | – | – | 6.99 | 200 | 180 | 7.66
13 | Cn1cccc1C(=O)C1CCN([C@@H]2Cc3cccc(N)c3C[C@H]2O)CC1 (racemic) | – | – | 11.4 | 4 | 4.9 | 9.24
14 | Cn1cccc1C(=O)C1CCN([C@@H]2Cc3ccccc3C[C@H]2O)CC1 (racemic) | – | – | 2.55 | 71 | 140 | 1.3
15 | Cn1ccc(C(=O)C2CCN([C@@H]3Cc4ccccc4C[C@H]3O)CC2)c1 (racemic) | – | – | 7.71 | – | – | 3.04
16 | O=C(c1cccnc1)C1CCN([C@@H]2Cc3ccccc3C[C@H]2O)CC1 (racemic) | – | – | 3.03 | 540 | 130 | 12.9
17 | Cc1ccc(C(=O)C2CCN([C@@H]3Cc4ccccc4C[C@H]3O)CC2)cn1 (racemic) | – | – | 3.77 | – | – | 2.12
18 | COc1cccnc1C(=O)C1CCN([C@@H]2Cc3ccccc3C[C@H]2O)CC1 (racemic) | – | – | 1.56 | 170 | 13 | 21
19 | O=C(c1ccc(F)cc1)C1CCN([C@@H]2Cc3ccccc3C[C@H]2O)CC1 (relative stereo) | – | – | 0.251 | – | – | –
